Experimental findings from ChEMBL document CHEMBL1681705, “Optimisation of ITK inhibitors through successive iterative design cycles” (Bioorg Med Chem Lett, 2011) are described below.

Molecules are shown by their SMILES.

In assay [1] the target is Dual specificity mitogen-activated protein kinase kinase 1 (Homo sapiens) (UniProt Q02750). The assay is described as follows: Inhibition of MEK1 at 0.1 uM; values are per cent of control.
Assay [2] has as its target Tyrosine-protein kinase Lck (Homo sapiens) (UniProt P06239). Nature of the assay: Inhibition of Lck at 1 uM. The procedure, abridged:
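Single-point screen within a 108-kinase selectivity panel. Each kinase was tested with inhibitor at 0.1 and 1.0 micromolar, and activity was recorded as percent inhibition.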

Assay [3] addresses Tyrosine-protein kinase Yes (Homo sapiens) (UniProt P07947). The assay is described as follows: Inhibition of Yes at 1 uM; values are per cent of control.
For assay [4], the target named is T1, Aurora kinase A (Homo sapiens) (UniProt O14965).
T1 sequence (whole entry): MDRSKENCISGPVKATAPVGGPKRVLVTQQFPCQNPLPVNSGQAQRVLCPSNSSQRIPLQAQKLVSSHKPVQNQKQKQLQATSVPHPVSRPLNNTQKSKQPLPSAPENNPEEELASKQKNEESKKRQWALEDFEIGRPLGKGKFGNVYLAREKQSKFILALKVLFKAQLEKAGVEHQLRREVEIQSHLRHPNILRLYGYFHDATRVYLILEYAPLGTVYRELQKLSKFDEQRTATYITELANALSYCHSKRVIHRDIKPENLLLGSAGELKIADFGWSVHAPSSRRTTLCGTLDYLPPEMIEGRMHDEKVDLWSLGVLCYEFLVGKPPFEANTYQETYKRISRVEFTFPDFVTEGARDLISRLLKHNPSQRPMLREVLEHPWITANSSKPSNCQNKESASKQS
The assay is described as follows: Inhibition of aurora-A at 1 uM; values are per cent of control.

For assay [5], the target named is Tyrosine-protein kinase ABL1 (Homo sapiens) (UniProt P00519). Nature of the assay: Inhibition of Abl at 1 uM; values are per cent of control.
Chain of Tyrosine-protein kinase ABL1 (Homo sapiens) (P00519 whole entry): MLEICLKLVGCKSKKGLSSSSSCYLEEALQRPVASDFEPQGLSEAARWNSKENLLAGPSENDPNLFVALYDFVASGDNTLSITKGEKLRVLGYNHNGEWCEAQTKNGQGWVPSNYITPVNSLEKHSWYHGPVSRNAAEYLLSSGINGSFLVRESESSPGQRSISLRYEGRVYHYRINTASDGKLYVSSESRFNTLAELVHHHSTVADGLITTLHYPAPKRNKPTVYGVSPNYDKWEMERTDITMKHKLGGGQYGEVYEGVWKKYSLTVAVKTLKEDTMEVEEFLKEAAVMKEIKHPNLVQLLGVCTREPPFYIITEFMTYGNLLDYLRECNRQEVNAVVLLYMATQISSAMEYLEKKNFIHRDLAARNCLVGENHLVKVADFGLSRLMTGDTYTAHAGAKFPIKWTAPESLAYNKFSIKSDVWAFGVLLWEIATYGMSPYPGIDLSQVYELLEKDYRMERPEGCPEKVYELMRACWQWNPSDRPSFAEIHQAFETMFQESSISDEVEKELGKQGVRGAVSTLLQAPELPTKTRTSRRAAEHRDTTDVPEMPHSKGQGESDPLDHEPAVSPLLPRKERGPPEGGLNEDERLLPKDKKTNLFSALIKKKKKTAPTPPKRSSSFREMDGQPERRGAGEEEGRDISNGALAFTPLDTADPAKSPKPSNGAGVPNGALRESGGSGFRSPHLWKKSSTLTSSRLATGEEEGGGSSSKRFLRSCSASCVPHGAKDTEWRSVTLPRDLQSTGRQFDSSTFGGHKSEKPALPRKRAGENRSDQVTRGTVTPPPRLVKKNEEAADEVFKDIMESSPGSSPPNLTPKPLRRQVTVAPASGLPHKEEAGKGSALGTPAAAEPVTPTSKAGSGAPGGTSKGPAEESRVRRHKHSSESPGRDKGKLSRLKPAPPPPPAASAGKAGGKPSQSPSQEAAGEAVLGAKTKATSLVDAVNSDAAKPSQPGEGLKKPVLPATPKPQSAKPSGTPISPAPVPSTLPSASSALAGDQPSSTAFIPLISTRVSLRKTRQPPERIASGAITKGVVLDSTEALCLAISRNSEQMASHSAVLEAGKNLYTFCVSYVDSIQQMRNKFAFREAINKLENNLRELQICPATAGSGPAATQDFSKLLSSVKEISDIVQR
For assay [6], the target named is T2, Ephrin type-A receptor 8 (Homo sapiens) (UniProt P29322).
T2 sequence (whole entry): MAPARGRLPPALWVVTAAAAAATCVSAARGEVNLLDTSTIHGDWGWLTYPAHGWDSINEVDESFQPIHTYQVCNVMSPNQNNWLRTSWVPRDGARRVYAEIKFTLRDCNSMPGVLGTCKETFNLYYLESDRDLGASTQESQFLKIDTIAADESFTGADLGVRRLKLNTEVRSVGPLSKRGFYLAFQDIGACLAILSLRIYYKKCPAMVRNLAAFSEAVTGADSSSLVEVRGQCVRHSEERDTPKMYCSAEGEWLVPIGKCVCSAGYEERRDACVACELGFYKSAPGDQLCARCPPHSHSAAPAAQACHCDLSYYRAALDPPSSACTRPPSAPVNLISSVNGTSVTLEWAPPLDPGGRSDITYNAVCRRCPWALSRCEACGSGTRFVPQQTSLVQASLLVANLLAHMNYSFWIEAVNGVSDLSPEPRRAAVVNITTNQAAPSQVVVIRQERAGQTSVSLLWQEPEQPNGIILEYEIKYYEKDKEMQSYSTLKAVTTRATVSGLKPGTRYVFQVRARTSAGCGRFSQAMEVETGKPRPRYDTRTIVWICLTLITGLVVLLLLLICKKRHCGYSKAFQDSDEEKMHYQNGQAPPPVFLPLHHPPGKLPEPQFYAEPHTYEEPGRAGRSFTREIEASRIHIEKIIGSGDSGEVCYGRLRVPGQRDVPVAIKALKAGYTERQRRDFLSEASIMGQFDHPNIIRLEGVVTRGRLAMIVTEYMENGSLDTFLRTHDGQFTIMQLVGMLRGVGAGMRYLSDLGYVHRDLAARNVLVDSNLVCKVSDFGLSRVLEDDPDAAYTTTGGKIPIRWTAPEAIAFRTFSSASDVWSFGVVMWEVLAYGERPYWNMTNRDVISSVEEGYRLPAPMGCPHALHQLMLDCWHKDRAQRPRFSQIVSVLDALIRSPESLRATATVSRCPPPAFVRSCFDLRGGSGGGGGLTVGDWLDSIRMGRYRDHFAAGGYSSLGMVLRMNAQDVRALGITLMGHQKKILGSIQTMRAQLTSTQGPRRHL
The assay is described as follows: Inhibition of EphA8 at 0.1 uM; values are per cent of control.

Assay [7] deals with T3, Inhibitor of nuclear factor kappa-B kinase subunit beta (Homo sapiens) (UniProt O14920).
T3 sequence (whole entry): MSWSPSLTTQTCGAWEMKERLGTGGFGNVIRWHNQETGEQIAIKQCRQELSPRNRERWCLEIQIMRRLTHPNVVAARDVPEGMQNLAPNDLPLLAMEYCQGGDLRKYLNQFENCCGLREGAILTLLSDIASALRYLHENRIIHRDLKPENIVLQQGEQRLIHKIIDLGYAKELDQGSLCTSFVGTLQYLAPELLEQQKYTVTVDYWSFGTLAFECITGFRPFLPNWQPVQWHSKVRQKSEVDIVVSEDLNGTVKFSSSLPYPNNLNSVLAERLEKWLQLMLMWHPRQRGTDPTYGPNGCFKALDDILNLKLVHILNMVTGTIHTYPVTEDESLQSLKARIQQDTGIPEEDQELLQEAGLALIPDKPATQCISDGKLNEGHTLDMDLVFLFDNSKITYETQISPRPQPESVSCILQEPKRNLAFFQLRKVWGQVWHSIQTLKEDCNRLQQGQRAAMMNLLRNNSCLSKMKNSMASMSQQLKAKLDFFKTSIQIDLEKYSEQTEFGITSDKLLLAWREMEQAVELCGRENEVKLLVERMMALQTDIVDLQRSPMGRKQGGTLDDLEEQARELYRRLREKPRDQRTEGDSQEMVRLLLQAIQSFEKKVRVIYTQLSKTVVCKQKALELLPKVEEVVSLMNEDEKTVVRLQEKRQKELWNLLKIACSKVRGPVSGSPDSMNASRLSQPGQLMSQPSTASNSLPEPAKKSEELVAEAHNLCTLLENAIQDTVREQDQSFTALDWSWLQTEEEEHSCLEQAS
The assay is described as follows: Inhibition of IKK-beta at 0.1 uM; values are per cent of control.

For assay [8], the target named is Cyclin-dependent kinase 7/ cyclin H (Homo sapiens) (UniProt P51946+P50613). The assay is described as follows: Inhibition of CDK7/cyclin H/MAT1 at 1 uM; values are per cent of control.
Assay [9] deals with Cyclin-dependent kinase 5/CDK5 activator 1 (Homo sapiens) (UniProt Q00535+Q15078). Nature of the assay: Inhibition of CDK5/p35 at 0.1 uM; values are per cent of control.
Chain of Cyclin-dependent kinase 5/CDK5 activator 1 (Homo sapiens) (Q00535 whole entry): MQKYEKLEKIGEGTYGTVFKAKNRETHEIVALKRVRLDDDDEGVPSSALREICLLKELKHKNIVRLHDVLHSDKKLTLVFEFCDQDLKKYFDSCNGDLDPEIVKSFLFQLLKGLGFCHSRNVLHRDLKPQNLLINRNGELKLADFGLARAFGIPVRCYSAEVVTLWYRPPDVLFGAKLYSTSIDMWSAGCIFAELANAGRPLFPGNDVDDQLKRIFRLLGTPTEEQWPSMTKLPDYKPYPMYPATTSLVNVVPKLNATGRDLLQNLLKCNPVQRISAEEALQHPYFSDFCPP
Chain of Cyclin-dependent kinase 5/CDK5 activator 1 (Homo sapiens) (Q15078 99-307 partner limits assumed): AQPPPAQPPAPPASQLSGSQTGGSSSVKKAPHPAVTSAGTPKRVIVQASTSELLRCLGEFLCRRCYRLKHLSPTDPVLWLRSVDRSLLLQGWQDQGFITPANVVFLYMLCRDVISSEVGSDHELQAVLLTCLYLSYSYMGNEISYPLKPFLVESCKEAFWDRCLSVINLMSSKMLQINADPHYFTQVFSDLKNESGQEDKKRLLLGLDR
The target of assay [10] is BDNF/NT-3 growth factors receptor (Homo sapiens) (UniProt Q16620). Nature of the assay: Inhibition of TrkB at 1 uM; values are per cent of control.
Chain of BDNF/NT-3 growth factors receptor (Homo sapiens) (Q16620 32-822 limits assumed): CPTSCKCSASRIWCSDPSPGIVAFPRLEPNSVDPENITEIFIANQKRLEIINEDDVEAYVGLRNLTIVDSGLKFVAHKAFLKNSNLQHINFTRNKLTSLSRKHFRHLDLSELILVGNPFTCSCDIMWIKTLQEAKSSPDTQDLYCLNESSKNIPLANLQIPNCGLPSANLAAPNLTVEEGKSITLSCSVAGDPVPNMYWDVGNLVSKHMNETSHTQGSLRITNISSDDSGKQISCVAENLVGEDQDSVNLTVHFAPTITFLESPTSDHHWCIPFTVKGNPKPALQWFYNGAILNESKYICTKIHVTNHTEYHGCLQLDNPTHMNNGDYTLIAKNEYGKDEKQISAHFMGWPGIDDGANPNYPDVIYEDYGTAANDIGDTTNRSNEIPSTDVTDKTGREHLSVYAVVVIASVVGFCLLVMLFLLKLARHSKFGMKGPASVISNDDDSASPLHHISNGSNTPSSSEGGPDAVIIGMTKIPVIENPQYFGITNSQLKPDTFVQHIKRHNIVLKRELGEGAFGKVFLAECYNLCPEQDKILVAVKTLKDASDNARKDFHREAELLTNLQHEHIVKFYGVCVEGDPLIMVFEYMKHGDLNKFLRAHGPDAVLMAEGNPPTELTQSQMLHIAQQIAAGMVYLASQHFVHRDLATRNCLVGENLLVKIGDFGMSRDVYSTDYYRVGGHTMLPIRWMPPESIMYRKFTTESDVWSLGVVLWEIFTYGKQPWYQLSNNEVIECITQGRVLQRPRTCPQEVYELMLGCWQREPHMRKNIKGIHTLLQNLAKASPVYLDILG
For assay [11], the target named is Ribosomal protein S6 kinase alpha-1 (Homo sapiens) (UniProt Q15418). Nature of the assay: Inhibition of Rsk1 at 0.1 uM; values are per cent of control.
Chain of Ribosomal protein S6 kinase alpha-1 (Homo sapiens) (Q15418 whole entry): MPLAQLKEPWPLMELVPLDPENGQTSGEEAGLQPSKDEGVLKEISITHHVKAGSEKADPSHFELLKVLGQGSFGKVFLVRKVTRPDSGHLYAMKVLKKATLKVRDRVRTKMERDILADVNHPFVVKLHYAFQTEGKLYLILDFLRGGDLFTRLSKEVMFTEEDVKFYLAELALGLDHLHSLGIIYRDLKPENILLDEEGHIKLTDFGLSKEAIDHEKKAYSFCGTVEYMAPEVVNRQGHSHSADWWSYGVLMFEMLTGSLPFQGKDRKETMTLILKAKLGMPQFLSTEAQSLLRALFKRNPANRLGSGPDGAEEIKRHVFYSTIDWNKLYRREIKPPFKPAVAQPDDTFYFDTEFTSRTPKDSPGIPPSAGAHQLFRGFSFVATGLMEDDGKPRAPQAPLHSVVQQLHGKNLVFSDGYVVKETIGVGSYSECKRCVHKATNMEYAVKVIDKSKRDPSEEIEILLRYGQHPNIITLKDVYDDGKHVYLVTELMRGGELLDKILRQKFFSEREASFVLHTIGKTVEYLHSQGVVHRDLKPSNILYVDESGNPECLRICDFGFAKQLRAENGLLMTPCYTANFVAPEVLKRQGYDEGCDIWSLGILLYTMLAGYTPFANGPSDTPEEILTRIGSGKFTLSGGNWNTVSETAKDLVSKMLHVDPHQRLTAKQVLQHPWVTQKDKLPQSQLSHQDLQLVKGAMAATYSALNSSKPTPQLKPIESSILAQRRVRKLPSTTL

Chain of Tyrosine-protein kinase Lck (Homo sapiens) (P06239 2-509 limits assumed): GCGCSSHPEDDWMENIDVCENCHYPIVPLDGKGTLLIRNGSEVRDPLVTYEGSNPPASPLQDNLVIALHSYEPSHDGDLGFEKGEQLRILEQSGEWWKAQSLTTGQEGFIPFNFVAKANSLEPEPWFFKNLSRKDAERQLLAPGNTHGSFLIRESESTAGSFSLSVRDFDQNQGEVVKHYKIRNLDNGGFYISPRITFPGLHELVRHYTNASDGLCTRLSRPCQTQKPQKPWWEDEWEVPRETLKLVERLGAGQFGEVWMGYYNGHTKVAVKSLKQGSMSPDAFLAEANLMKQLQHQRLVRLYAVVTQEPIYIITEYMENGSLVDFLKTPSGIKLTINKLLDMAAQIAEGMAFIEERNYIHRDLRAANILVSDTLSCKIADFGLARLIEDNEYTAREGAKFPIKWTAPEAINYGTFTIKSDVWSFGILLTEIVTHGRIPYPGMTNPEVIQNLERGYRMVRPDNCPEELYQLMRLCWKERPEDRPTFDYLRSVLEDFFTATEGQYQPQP
Chain of Tyrosine-protein kinase Yes (Homo sapiens) (P07947 2-543 limits assumed): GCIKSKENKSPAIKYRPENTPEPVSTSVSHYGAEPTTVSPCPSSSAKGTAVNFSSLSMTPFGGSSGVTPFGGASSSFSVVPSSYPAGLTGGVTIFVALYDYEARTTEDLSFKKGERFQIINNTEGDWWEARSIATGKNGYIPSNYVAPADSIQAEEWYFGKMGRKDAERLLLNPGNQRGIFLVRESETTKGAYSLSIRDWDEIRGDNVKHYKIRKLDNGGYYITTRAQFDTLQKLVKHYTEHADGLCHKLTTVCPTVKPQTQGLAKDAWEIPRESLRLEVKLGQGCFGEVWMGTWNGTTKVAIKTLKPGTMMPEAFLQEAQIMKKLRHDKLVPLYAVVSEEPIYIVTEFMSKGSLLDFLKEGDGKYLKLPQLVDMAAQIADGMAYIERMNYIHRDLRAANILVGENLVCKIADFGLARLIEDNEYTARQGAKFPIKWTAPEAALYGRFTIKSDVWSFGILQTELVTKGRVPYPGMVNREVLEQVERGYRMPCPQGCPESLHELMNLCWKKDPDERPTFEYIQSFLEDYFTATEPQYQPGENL
Chain of Dual specificity mitogen-activated protein kinase kinase 1 (Homo sapiens) (Q02750 whole entry): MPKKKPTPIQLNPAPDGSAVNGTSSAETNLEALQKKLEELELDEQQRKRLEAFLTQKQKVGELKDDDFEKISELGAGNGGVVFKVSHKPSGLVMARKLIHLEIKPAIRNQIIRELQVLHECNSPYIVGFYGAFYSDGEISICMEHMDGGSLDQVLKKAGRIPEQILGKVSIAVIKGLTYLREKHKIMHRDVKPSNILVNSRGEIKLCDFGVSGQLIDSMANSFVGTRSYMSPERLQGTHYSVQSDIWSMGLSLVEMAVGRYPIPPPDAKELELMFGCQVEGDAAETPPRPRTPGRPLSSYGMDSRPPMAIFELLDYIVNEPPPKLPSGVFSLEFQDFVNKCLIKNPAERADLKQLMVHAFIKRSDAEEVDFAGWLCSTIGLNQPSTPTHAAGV

As usually defined, the inhibition is the share of the control response that was lost under treatment. For the molecule `Cc1ccc2cc(-c3n[nH]c4ccc(NC5CCNC5)cc34)[nH]c2c1` (configuration not stated), the residual activity in assay [1] was determined as 51%; in assay [3], 0%; in assay [4], 0%; in assay [5] it was 0%; in assay [6], 97%; in assay [7] it was 99%. Further, the residual activity turned out to be 10% in assay [8], 19% in assay [9], 1% in assay [10] and 6% in assay [11]. Further, in assay [2], the inhibition turned out to be 0%.

In the case of `Cc1ccc2cc(-c3n[nH]c4ccc(NC5CCN(Cc6ccccc6)CC5)cc34)[nH]c2c1`, the residual activity is 96% in assay [1]; -3% in [3]; -7% in [4]; 0% in assay [5]; 92% in [6]; 103% in [7]. Further, the residual activity in assay [8] was 28%; in assay [9], 20%; in assay [10] it was 0%; in assay [11], 97%. For the same molecule, the inhibition in [2] stood at 9%.
